Laboratory results reported in ChEMBL document CHEMBL1145524, “Structure-based activity prediction for an enzyme of unknown function” (Nature, 2007).

Legend:
[1] = target: T1, Adenosylhomocysteinase (Thermotoga maritima (strain ATCC 43589 / MSB8 / DSM 3109 / JCM 10099)) (UniProt O51933); assay: (§1) Activity of Thermotoga maritima S-adenosyl-L-homocysteine hydrolase Tm0172 assessed as homocysteine hydrolysis
T1 sequence (whole entry): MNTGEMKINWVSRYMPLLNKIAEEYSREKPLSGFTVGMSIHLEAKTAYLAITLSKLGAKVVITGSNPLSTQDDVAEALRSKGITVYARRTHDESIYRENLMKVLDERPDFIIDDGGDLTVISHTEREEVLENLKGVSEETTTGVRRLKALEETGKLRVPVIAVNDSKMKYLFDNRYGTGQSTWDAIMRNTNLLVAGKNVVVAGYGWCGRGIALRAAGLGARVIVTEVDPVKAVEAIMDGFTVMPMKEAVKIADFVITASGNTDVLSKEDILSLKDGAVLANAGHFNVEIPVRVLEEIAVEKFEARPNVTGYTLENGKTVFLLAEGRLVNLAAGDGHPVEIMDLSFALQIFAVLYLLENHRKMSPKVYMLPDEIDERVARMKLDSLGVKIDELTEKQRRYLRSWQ
Procedure, shortened: (§2)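 Tm0172 expressed in E. coli (arabinose induction), heat-treated 65 °C and purified on chelating Sepharose as His-tagged protein. Assay: 100 mM HEPES pH 8.0, 1.0 mM DTNB, 1.0 mM EDTA, 13 μM Tm0172, substrate up to 10 mM, 30 °C. kcat and kcat/Km obtained by fitting initial velocities to the Michaelis–Menten equation.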

[2] = substrate: Nc1ncnc2c1ncn2[C@@H]1O[C@H](CSCC[C@H](N)C(=O)O)[C@@H](O)[C@H]1O; assay: Ratio of Kcat to Km for Thermotoga maritima S-adenosyl-L-homocysteine hydrolase Tm0172 assessed as homocysteine hydrolysis; procedure, shortened: as §2
[3] = substrate: Nc1ncnc2c1ncn2[C@@H]1O[C@H](CSCC[C@H](N)C(=O)O)[C@@H](O)[C@H]1O; assay: as §1; procedure, shortened: as §2
[4] = substrate: CSC[C@H]1O[C@@H](n2cnc3c(N)ncnc32)[C@H](O)[C@@H]1O; assay: (§3) Ratio of Kcat to Km for Thermotoga maritima S-adenosyl-homocysteine deaminase Tm0936 assessed as ammonia production
Procedure, shortened: (§4)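 Recombinant Tm0936 was expressed in E. coli, heat-treated at 65 °C, then purified by anion exchange and gel filtration (Zn-containing). Ammonia release was coupled to glutamate dehydrogenase, with NADH loss read at 340 nm. Assay: 100 mM HEPES pH 8.0, 7.4 mM α-ketoglutarate, 0.4 mM NADH, 6 units GDH, 30 °C. kcat and kcat/Km came from fitting initial velocities versus substrate concentration.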

[5] = substrate: Nc1ncnc2c1ncn2[C@@H]1O[C@H](CO)[C@@H](O)[C@H]1O; assay: as §3; procedure, shortened: as §4
[6] = substrate: Nc1ncnc2c1ncn2[C@@H]1O[C@H](CSCC[C@H](N)C(=O)O)[C@@H](O)[C@H]1O; assay: as §3; procedure, shortened: as §4
[7] = substrate: Nc1ncnc2c1ncn2[C@@H]1O[C@H](COP(=O)(O)O)[C@@H](O)[C@H]1O; assay: (§5) Activity of Thermotoga maritima S-adenosyl-homocysteine deaminase Tm0936 assessed as ammonia production; procedure, shortened: as §4
[8] = substrate: CSC[C@H]1O[C@@H](n2cnc3c(N)ncnc32)[C@H](O)[C@@H]1O; assay: as §5; procedure, shortened: as §4
[9] = substrate: Nc1ncnc2c1ncn2[C@@H]1O[C@H](CO)[C@@H](O)[C@H]1O; assay: as §5; procedure, shortened: as §4
[10] = substrate: C[S+](CC[C@H](N)C(=O)[O-])C[C@H]1O[C@@H](n2cnc3c(N)ncnc32)[C@H](O)[C@@H]1O; assay: as §5; procedure, shortened: as §4
[11] = substrate: Nc1ncnc2c1ncn2[C@@H]1O[C@H](CSCC[C@H](N)C(=O)O)[C@@H](O)[C@H]1O; assay: as §5; procedure, shortened: as §4

Molecule: Nc1ncnc2c1ncn2[C@@H]1O[C@H](CSCC[C@H](N)C(=O)O)[C@@H](O)[C@H]1O
- kcat [1]: 0.004 s⁻¹

B1: Adenosylhomocysteinase (Thermotoga maritima (strain ATCC 43589 / MSB8 / DSM 3109 / JCM 10099)), O51933 (protein)
chain: T1 sequence (whole entry)
- kcat/Km [2]: 1.1 10^2/M/s
- Km [3]: 21 µM

B2: 5-methylthioadenosine/S-adenosylhomocysteine deaminase (Thermotoga maritima (strain ATCC 43589 / MSB8 / DSM 3109 / JCM 10099)), Q9X034 (protein)
chain: MIIGNCLILKDFSSEPFWGAVEIENGTIKRVLQGEVKVDLDLSGKLVMPALFNTHTHAPMTLLRGVAEDLSFEEWLFSKVLPIEDRLTEKMAYYGTILAQMEMARHGIAGFVDMYFHEEWIAKAVRDFGMRALLTRGLVDSNGDDGGRLEENLKLYNEWNGFEGRIFVGFGPHSPYLCSEEYLKRVFDTAKSLNAPVTIHLYETSKEEYDLEDILNIGLKEVKTIAAHCVHLPERYFGVLKDIPFFVSHNPASNLKLGNGIAPVQRMIEHGMKVTLGTDGAASNNSLNLFFEMRLASLLQKAQNPRNLDVNTCLKMVTYDGAQAMGFKSGKIEEGWNADLVVIDLDLPEMFPVQNIKNHLVHAFSGEVFATMVAGKWIYFDGEYPTIDSEEVKRELARIEKELYSS
- kcat/Km [4]: 1.5 10^5/M/s
- kcat/Km [5]: 9.2 10^3/M/s
- kcat/Km [6]: 5.8 10^4/M/s
- kcat [7]: 1 10^-3/s
- Km [8]: 44 µM
- kcat [8]: 7.2 s⁻¹
- Km [9]: 250 µM
- kcat [9]: 2.3 s⁻¹
- kcat [10]: 1 10^-3/s
- Km [11]: 210 µM
- kcat [11]: 12.2 s⁻¹
